Published values of several laboratories.
Each line is one published result; the experiments were not run side by side.
Target: Serine/threonine-protein kinase pim-1 (PIM1, Homo sapiens, UniProt P11309)

SMILES	read-out	mode	technique	concentration	measurement	result
CC(=O)ON=C1C=CC(=C(C#N)c2ccccc2)C=C1	enzyme activity	inhibitor	ADP detection	20 µM	activity vs control	102%
CN1CCN(C(=O)c2ccc(NC(=O)Nc3ccc(N(C)c4ccnc(Nc5ccc(CS(C)(=O)=O)cc5)n4)cc3)cc2)CC1	binding	–	–	1 µM	remaining binding	100%
CCCCC(=O)Nc1ccc(-c2ccc3ncn(CCC)c(=O)c3c2)cn1	binding	–	competition with immobilised ligand	0.5 µM	remaining binding	100%
C#Cc1cnc(Nc2ccnc(CO)c2)nc1Nc1ccccc1S(C)(=O)=NC#N (centres unmarked)	cell-free assay	–	–	1 µM	remaining signal	87%
COc1ccc2oc(-c3ccc4nc(N)oc4c3)c/c(=N\c3ccccc3NC(=O)CCN)c2c1	binding	–	–	1 µM	remaining binding	119%
N#Cc1ccc(NC(=O)Nc2ccccc2)cc1	cell-free assay	–	competition with immobilised ligand	25 µM	remaining binding	87%
C1=C/COCc2cc(ccc2OCCN2CCCC2)Nc2nccc(n2)-c2cccc(c2)COC/1	binding	–	–	0.1 µM	remaining binding	100%
C=CC(=O)N1CCC([C@@H]2CCNc3c(C(N)=O)c(-c4ccc(Oc5ccccc5)cc4)nn32)CC1	enzyme activity	inhibitor	–	1 µM	inhibition	6%
C[C@H]1CC[C@H](n2c3cnccc3c3cnc(Nc4ccc5c(n4)CCN(C(=O)CO)C5)nc32)CC1	cell-free assay	–	–	1 µM	remaining signal	59%
CC(C)S(=O)(=O)c1ccc2nccc(Nc3ccc4sc(C5CCCC5)nc4c3)c2c1	enzyme activity	inhibitor	–	1 µM	activity vs control	101%
CC#CC(=O)N1CCC[C@H]1c1nc(-c2ccc(C(=O)Nc3ccccn3)cc2)c2c(N)nccn12	enzyme activity	inhibitor	–	1 µM	inhibition	0%
